Rows were chosen to be rich in hits. Some 2.2% of all compounds tested hit in one or more screens of this group.
Cneo AK release: Cryptococcus neoformans cell lysis inducers, primary screen, AK release luminescence, single concentration | C. neoformans lysis, adenylate kinase release luminescence, 4 h; normalised: neutral wells 0, clomiphene wells 100 | lysis activity, % at 15 µM | hit rate 0.2% among 360,000 | AID 651654, 2012;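 active = mean lysis activity across replicates of at least 80%, whatever share of replicates individually reach that level; inactive = mean lysis activity below 80%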
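Assay system: C. neoformans cells. Amount: yeast cell density of 5 × 10^6 cells/mL. Technique: AK luminescence. Buffer or medium: YPD. Times: static 4 h at 37 °C with compound, 1 h detection. Dosing: single-point compound dose. Read-out: lysis from increased AK signal.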
SUMO Mot1 rescue: yeast Mot1-301 growth rescue at high temperature, primary screen, SUMOylation pathway inhibitor project, S. cerevisiae, ATP luminescence, 38.5C. growth rescue, % at 18.8 µM. hit rate 1% among 320,000. S. cerevisiae Mot1-301 growth rescue; percent above DMSO median, 100 means doubled;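 active = every valid replicate shows activation above 250% relative to neutral control wells; inactive = the rest, any valid replicate at or below 250%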;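 also: OY570 slx delta 5 strain wells were the positive control but not used for scaling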
CR mimetic SO: reduction of superoxide in aged yeast, primary screen, HTS; S. cerevisiae aged cells, superoxide DHE fluorescence; active compounds read low; superoxide response (% of plate mean), % at 10 µM; hit rate 0.18% among 330,000; AID 2690, 2010;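 active = superoxide response under a set limit, about three screen SD below normal, cut at about 65% in these data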;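 also: yeast aged for seven days with compound at 30 °C before DHE staining; 100% = average MFI of all compound-treated wells on the plate with controls excluded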
PglD inh: C. jejuni PglD acetyltransferase inhibitors, primary screen, biochemical, DTNB colorimetric, single point; hit rate 0.098% among 360,000; inhibition, % at 12.5 µM; purified PglD enzyme, DTNB colorimetric CoA detection; in the data active = inhibition above about 16%, passing the limit was not always enough
rRNA inh HTS: reduced GFP signal of wild-type E. coli, primary screen, bacterial rRNA inhibitor project, GFP/RFP fluorescence, OD600, single point; E. coli WT GFP vs humanized-ribosome RFP mutants, 24 h; active compounds read low; DMSO median 0, no signal -100; GFP signal change (wild-type ribosome), % (test concentration not listed); hit rate 1.6% among 350,000;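 active = significant combined selectivity score with lowered wild-type GFP, culture density cut under 30%, mutant RFP and density less affected; inactive = any of these conditions unmet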
* = called active by the depositor; · = no result shown.

SMILES	Cneo AK release	SUMO Mot1 rescue	CR mimetic SO	PglD inh	rRNA inh HTS
O=[N+]([O-])c1ccccc1SN(Cc1ccccc1)c1ccccn1	·	376*	97	·	-4
Cc1ccc(NC(=O)NC2=NN(c3ccccc3)C(=O)/C2=C2/CCCN2C)cc1	-1	·	88	4	10
CO[C@@H]1CN(C)C(=O)c2cc(NC(=O)C3CCC3)ccc2OC[C@@H](C)N(Cc2nccs2)C[C@@H]1C	-1	·	·	-1	-3
C/C(=N/NC(=O)C(O)(c1ccccc1)c1ccccc1)c1ccc([N+](=O)[O-])o1	·	·	107	·	-35*
COc1cccc(CC(=O)Nc2nc(-c3cccnc3)cs2)c1	·	-2	98	·	-6
COc1ccc(-n2c(CCC(=O)O)ccc2-c2ccccc2)cc1	1	·	99	-3	-25*
COc1cccc(NC(=O)C[C@@H]2CC[C@H]3[C@H](COc4ccc(NC(=O)c5ccccc5F)cc4C(=O)N3C)O2)c1	-1	·	·	0	0
COc1ccc(NCC(=O)N/N=C/c2c(C)nn(Cc3ccccc3)c2Cl)cc1	-2	19	97	4	-14*
COC(=O)c1ccc(CSc2cc(C)c3ccccc3n2)o1	·	·	117	·	-22*
C[C@@H]1CN([C@@H](C)CO)C(=O)c2cc(NC(=O)CCN3CCOCC3)ccc2O[C@@H]1CN(C)Cc1ccc(C(=O)O)cc1	95*	·	·	-1	2
CC(C)C#Cc1ccc2c(c1)O[C@@H](CN(C)C(=O)Cc1ccccn1)[C@H](C)CN([C@H](C)CO)S2(=O)=O	-5	·	·	-1	2
O=C(COc1cccc(F)c1)NNC(=O)c1cccc(-n2cccc2)c1	·	170	100	·	9
O=C(NNC(=S)Nc1ccc(Br)cc1)c1ccccc1	2	-26	96	4	-47
CCn1c(C)nc2cc(C(=O)N/N=C/c3ccc(OC)cc3)ccc21	·	-7	102	·	-4
COc1ccc(CC(C#N)(CO)c2nc3ccccc3[nH]2)cc1 (stereo not given)	·	138	110	·	·
Cc1ccc(NC(=O)Nc2ccc3c(c2)C(=O)N(C)[C@H]2CC[C@H](CC(=O)O)O[C@H]2CO3)cc1	0	·	·	2	0
Nc1nc(=S)ss1	0	·	·	3	-13*
COc1ccc2[nH]c(=O)c(CN(CCO)S(=O)(=O)c3ccc(C)cc3)cc2c1	·	-1	91	·	-24*
C[C@H]1CN([C@@H](C)CO)C(=O)c2cc(NS(=O)(=O)c3ccccc3)ccc2O[C@@H]1CN(C)C(=O)Nc1ccc2c(c1)OCO2	4	·	·	0	4
CC(C)(C)NC(=O)N1CCC(CO)(Cc2ccccc2Cl)CC1	-6	-1	97	4	-10
C=CCN1c2ccc(Br)cc2C(=O)CS1(=O)=O	0	15	84	1	-21
CCNC(=O)C[C@H]1CC[C@H]2[C@H](COc3ccc(NC(=O)Nc4ccccc4C)cc3C(=O)N2C)O1	-4	·	·	-3	2
Cc1ccc(C(C(=O)NC2CCCCC2)N(CC2CCCO2)C(=O)CNC(=O)c2cccs2)cc1 (stereo not given)	1	-14	86	-1	·
O=C(NC1CCC1)[C@H]1[C@H](CO)[C@H]2Cn3c(cccc3=O)[C@H]2N1CCc1ccccc1	-4	·	·	2	1
CCOC(=O)c1cc2sccc2n1Cc1ccccc1	-2	-9	100	-3	·
SMILES	Cneo AK release	SUMO Mot1 rescue	CR mimetic SO	PglD inh	rRNA inh HTS
CCN(Cc1ccccc1)S(=O)(=O)c1ccc(C(=O)N(CCCN(C)C)c2nc3c(F)cccc3s2)cc1	3	0	90	7	-48*
CN(C)CCCNc1cc(C(C)(C)C)nc2c(-c3ccccc3)cnn12	4	267*	100	5	-51
CCNC(=S)Nc1ccc(Oc2ccccc2)cc1	23	·	79	0	-9
Cc1c(CCC(=O)NCCC(=O)O)c(=O)oc2cc3occ(-c4ccccc4)c3cc12	-6	9	113	-5	-20
CCC(=O)Nc1ccc2c(c1)OC[C@@H](C)N(Cc1ccncc1)C[C@@H](C)[C@H](OC)CN(C)C2=O	51	·	·	4	1
O=C(Nc1cccc(S(=O)(=O)N2CCCCC2)c1)c1ccc(Cl)nc1	0	1	113	-1	-24*
Cc1noc(C)c1S(=O)(=O)Nc1ccc2c(c1)C(=O)N([C@H](C)CO)C[C@@H](C)[C@H](CN(C)S(=O)(=O)c1cccs1)OCCCC[C@@H](C)O2	-5	·	·	5	2
CN(C)CC(=O)N1CC(=O)N2[C@H](CO)[C@@H](c3ccc(-c4ccc(C#N)cc4)cc3)[C@H]2C1	·	·	·	·	1
O=C(CNC(=O)c1ccco1)OCc1ccc(C(=O)c2ccccc2)cc1	·	-13	119	·	-33*
O=C(Nc1nc(-c2ccc3c(c2)OCCO3)cs1)C1CCCC1	·	-3	96	·	-34*
Cc1c(C(=O)NN)nn(-c2ccc(Cl)cc2)c(=O)c1C#N	·	-2	127	·	-16*
C/C(=N\Nc1ccc(F)cc1F)c1ccc(N2CCOCC2)cc1	·	279*	80	·	-7
Cc1cc(N2CCN(C)CC2)nc2ccc(NC(=S)N3CCN(c4ccc(Cl)cc4)CC3)cc12	3	539*	110	-7	3
COc1ccc2c3c([nH]c2c1)[C@@H](CO)N(Cc1ccccn1)CC31CN(C(C)=O)C1	·	·	·	·	4
CCn1c(=O)c(C(=O)NCc2ccc(OC)c(OC)c2)c(O)c2ccccc21	6	-7	96	-8	·
CC(=O)Nc1ccc(C(=O)Nc2ccc(S(=O)(=O)N3CCCCC3)cc2)cc1	12	-12	101	3	-3
COC(=O)c1cc(NC(=O)c2cc3ccccc3o2)cc(C(=O)OC)c1	3	-5	96	5	-23*
COc1ccc(NS(=O)(=O)c2cc(NC(=O)CCSc3ccccc3)ccc2OC)cc1	0	-4	104	0	·
COCCCNC(=S)N/N=C/c1ccc2ccccc2c1	·	-7	102	·	-32*
Cc1ccccc1Nc1nnc(SCC2CCCCO2)s1 (stereo not given)	-10	-3	102	-5	-22*
O=C(CSc1nc(NS(=O)(=O)c2ccccc2)cc(=O)[nH]1)Nc1ccc(F)cc1	0	-12	103	25*	·
CC(C)NC(=O)Nc1ccc2c(c1)C(=O)N([C@@H](C)CO)C[C@@H](C)[C@H](CN(C)C(=O)c1ccncc1)OCCCC[C@H](C)O2	115*	·	·	-3	2

High-throughput results deposited in PubChem by several laboratories.
